# Screening results deposited in PubChem by several laboratories.
# A selection: hits, their analogues and other compounds. The true share with any hit is near 3.8%.
# MPTP block – inhibitors of mitochondrial permeability transition pore; isolated mouse mitochondria, Ca2+ swelling absorbance, 30 min; inhibition, % at 10 µM; 360,000 tested, 1.4% active; AID 602449;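 active = inhibition of 50% or more, scaled per plate between neutral and stimulator controls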;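 also: 0% = DMSO wells given calcium and 100% = 1 mM EGTA wells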
# Beta2AR agonist – human beta-2 adrenergic receptor agonism by FAP | Am2.2-beta2AR cells, FAP receptor internalization, flow cytometry | response, % (no concentration beside the values) | 340,000 tested, 0.43% active | P07550;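 active = response above a set limit, near 3 SD of response in nonfluorescent compounds, cut at about 42% in these data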
# Target sequence (P07550 whole entry, looked up): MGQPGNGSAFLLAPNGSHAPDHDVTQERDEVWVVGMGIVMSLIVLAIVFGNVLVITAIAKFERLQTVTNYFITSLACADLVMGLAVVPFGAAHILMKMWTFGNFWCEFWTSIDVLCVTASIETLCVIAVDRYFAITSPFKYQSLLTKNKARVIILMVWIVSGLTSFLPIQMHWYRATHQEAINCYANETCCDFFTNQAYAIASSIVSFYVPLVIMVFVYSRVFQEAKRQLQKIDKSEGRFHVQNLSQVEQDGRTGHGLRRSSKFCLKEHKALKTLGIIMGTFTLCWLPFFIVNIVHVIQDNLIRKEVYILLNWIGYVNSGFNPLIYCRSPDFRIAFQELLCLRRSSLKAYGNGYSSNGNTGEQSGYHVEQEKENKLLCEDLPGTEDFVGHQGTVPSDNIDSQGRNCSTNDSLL
# T cell HTS – T cell immune modulators affecting CD8 T cell-vesicle binding. 2C CD8+ T cell-vesicle binding, flow cytometry; hits give low values. response (vesicle binding), % at 7 µM. 330,000 tested, 0.068% active;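 active = response, share of CD8 T cells binding vesicles, and their 90th percentile fluorescence all below set limits, cut at about 80% in these data, passing the limit was not always enough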;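 also: values below 100% mean blocked vesicle binding to the CD8+ T cells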
#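 Material: 2C TCR transgenic mouse naive CD8+ T cells, MACS-purified. Also added: QL9-charged Drosophila Ld/ICAM-1/B7-1 vesicles. Timing: binding 1.5 h at 37 °C. Measured by: high-throughput flow cytometry with anti-B7-1 and anti-CD8 staining. Read-out: percent CD8+ FL2 mean versus row control. Controls: Unloaded micro-vesicles (low), QL9 vesicles with 0.7% DMSO (high).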
# Exocytosis inh – blocks lytic granule exocytosis; TALL-104 LAMP-1 surface exposure, flow cytometry; cells stimulated with thapsigargin and PMA; 360,000 tested, 0.66% active; inhibition, % at 10 µM;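 active = inhibition above about 55%, limit read from the data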
# V-ATPase pH – yeast V-ATPase proton transport regulation by pHLuorin | S. cerevisiae, pHLuorin cytosolic pH fluorescence | response, % at 10 µM | 350,000 tested, 0.37% active | AID 504577; in the data active = response mostly above about 7.3%, no sharp cut-off; inactive = mostly below about 5.4%; also: actives read high
# rCAG binder – binds r(CAG) RNA repeats | inhibition, % at 3 µM | AID 651821 | r(CAG) RNA repeat, TO-PRO-1 dye displacement fluorescence | 370,000 tested, 1.3% active;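 active = inhibition above the plate cutoff, the mean of all test compounds on that plate plus 3 SD, cut at about 35% in these data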;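 also: 0% = DMSO alone and 100% = 100 µM mitoxantrone as full dye displacement; higher means more dye released from RNA so lower well fluorescence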
# rCAG binder conf – r(CAG) RNA repeat binding, confirmation | 4,300 tested, 70% active | inhibition, % at 3 µM | AID 652065 | TO-PRO-1 dye displacement fluorescence | shares compounds with rCAG binder;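 active = inhibition above a per-plate cutoff, the mean inhibition of sample wells plus 3 SD, cut at about 35% in these data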;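 also: loss of TO-PRO-1 fluorescence as compound displaces dye from 1x1 AA loop RNA; 0% = DMSO only wells and 100% = 100 µM mitoxantrone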
# dCAG dye counter – DNA CAG dye complex inhibition counter-screen. AID 652068. inhibition, % at 3 µM. 4,300 tested, 94% active. d(CAG) DNA oligo TO-PRO-1 dye displacement, fluorescence. shares compounds with rCAG binder;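 active = inhibition above its plate's cutoff, the mean test-well inhibition plus 3 SD, cut at about 4.8% in these data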;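 also: 0% = DNA dye mix with DMSO and 100% = 100 µM mitoxantrone; hits displace the dye from DNA and so lower well fluorescence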
# DNA CAG DR – disrupts DNA CAG TO-PRO-1 complex in dose response; shares compounds with rCAG binder; DNA CAG/GTC duplex TO-PRO-1 dye displacement fluorescence; IC50, µM; 250 tested, 20% active; AID 686960; in the data active = IC50 below about 10 µM
# The depositor's hits bear a star; i = inactive; / = no result shown.
SMILES,MPTP block,Beta2AR agonist,T cell HTS,Exocytosis inh,V-ATPase pH,rCAG binder,rCAG binder conf,dCAG dye counter,others
CCOC(=O)c1csc(NC(=O)C2CCCN(S(=O)(=O)c3cccs3)C2)n1 (stereo not drawn),/,/,/,/,/,2.1,/,/,
COc1ccc(NC(=O)CSc2nc(O)cc(=O)[nH]2)c(OC)c1,0.1,6.8,82.6,-1.2,5.2,47.4*,4.2,1.9,
CCOc1cc(/C=C2\SC(=S)N(C(C(=O)O)c3ccccc3)C2=O)ccc1O (stereo not drawn),9.7,-49.9,163.1,9.6,-3.7,65.8*,61.9*,25.4*,
COc1ccc(/C=C2/SC(=O)N(CCC(=O)Nc3ccc(S(=O)(=O)Nc4nccs4)cc3)C2=O)cc1,4.7,5.5,184.5,0.6,-0.2,83.6*,82.2*,48.7*,
COc1ccc(NCc2nc3ccccc3n2CCOc2ccccc2)cc1,1.0,9.6,93.9,26.6,0.8,0.9,/,/,
O=C(Nc1ccc(S(=O)(=O)Nc2cnc3ccccc3n2)cc1)c1ccc(Cl)c([N+](=O)[O-])c1,0.9,4.9,209.3,-8.8,1.2,78.7*,66.7*,30.0*,
O=C(NC1CCCCN(Cc2cccc(Cl)c2)C1=O)c1ccc(-c2ccccc2)cc1 (stereo not drawn),/,/,/,/,/,4.1,/,/,
Cc1c(NC(=O)c2ccccc2NS(=O)(=O)c2ccc(Br)cc2)c(=O)n(-c2ccccc2)n1C,2.3,2.9,417.7,7.1,-4.6,41.8*,46.9*,13.9*,
COc1ccc(C2C(C(=O)N3CCC(C)CC3)CC(=O)N2c2ccc(OC)cc2)cc1 (stereo not drawn),/,/,/,/,/,1.5,/,/,
Cc1ccc(/C=C/C(=O)NCCc2c[nH]c3ccccc23)o1,-1.0,5.8,228.1,2.2,-1.6,1.4,/,/,
Cc1ccc(Cn2cc(CN3[C@H](C)COc4cc(Br)ccc4S3(=O)=O)nn2)cc1,/,/,/,/,/,-1.4,/,/,
CCOC(=O)c1ccccc1NC(=O)Cc1c(C(=O)O)n(C)c2ccccc12,0.8,1.6,168.3,-1.7,1.0,36.8*,25.5,4.1,
CCc1oc2ccccc2c1C(=O)c1cc(Br)c(O)c(Br)c1,44.1,-5.4,487.8,2.1,-7.5,57.3*,62.7*,16.9*,
Cc1ccc(-c2nc3ccccc3o2)cc1NC(=S)NC(=O)/C=C/c1ccco1,0.4,0.1,168.1,0.2,-4.3,25.2,/,/,
O=C(COc1ccc(S(=O)(=O)N2CCCC2)cc1)Nc1ccc(F)cc1,0.8,-2.5,340.3,-3.8,-1.7,-1.1,/,/,
CCOC(=O)CSc1nc2c(sc(=S)n2-c2ccc(CC)cc2)c(=O)[nH]1,3.3,5.4,314.3,-5.2,1.3,59.6*,64.8*,25.6*,
O=S(=O)(Nc1nc(CN2CCOCC2)nc2sc3c(c12)CCCC3)c1cc(F)ccc1F,0.7,3.7,207.7,3.1,2.5,50.5*,38.5*,9.6*,
COc1ccc(-c2cc(C)no2)cc1S(=O)(=O)N(C)Cc1ccco1,0.5,-9.8,299.5,-0.5,4.2,-1.4,/,/,
O=C(NCCc1c[nH]c2ccccc12)OCc1cn(Cc2cccc(C(F)(F)F)c2)nn1,/,/,/,/,/,0.6,/,/,
O=C(O)CCN1C(=O)/C(=C2\C(=O)N(Cc3ccccc3Cl)c3ccccc32)SC1=S,9.6,8.1,170.0,-5.0,-0.5,3.3,/,/,
Cc1cc(=O)n(CCc2ccccc2)c(O)c1C#N,-3.0,3.7,246.5,-0.8,-1.9,64.0*,11.1,4.4*,
COc1cccc(CNC(=O)C2CCC(CNS(=O)(=O)c3cccc4cccnc34)CC2)c1OC (stereo not drawn),/,/,/,/,/,1.2,/,/,
CC1(c2nnnn2Cc2ccccc2)CSCC(=O)N1Cc1cccs1 (stereo not drawn),/,/,/,/,/,5.4,/,/,
O=C(Nc1ccc(C(F)(F)F)cc1)OC1CC2CC1[C@H]1CCCCN1[C@H]2Cc1ccccc1 (stereo partly drawn),/,/,/,/,/,7.4,/,/,
COC(=O)CSc1nnc(-c2ccc(NS(=O)(=O)c3ccc(C(C)(C)C)cc3)cc2)o1,/,/,/,/,/,32.5,/,/,
SMILES,MPTP block,Beta2AR agonist,T cell HTS,Exocytosis inh,V-ATPase pH,rCAG binder,rCAG binder conf,dCAG dye counter,others
CCC(C)[C@H](Nc1nc(-c2ccccc2)nc2c1oc1ccccc12)C(=O)O (stereo partly drawn),-2.4,-5.5,593.2,4.4,0.5,73.8*,70.1*,32.4*,DNA CAG DR=i
Cc1cc(Nc2ccc(OC(F)F)cc2)cc(=O)n1-c1ccc(OC(F)F)cc1,/,/,/,/,/,1.1,/,/,
Cc1cccc(S(=O)(=O)NC(=O)C2(C)CCN2C(=O)Cc2ccc(C(C)(C)C)cc2)c1 (stereo not drawn),0.3,/,/,1.7,/,40.3*,34.0,7.5*,
COc1ccc(-c2cc(-c3ccccc3)nc(SC(C)C(=O)O)c2C#N)cc1 (stereo not drawn),0.0,6.7,211.4,-8.0,-2.8,70.5*,75.7*,38.0*,
O=C(CSCc1ccc(Cl)cc1)Nc1ccc(Br)cc1C(=O)O,4.2,-1.0,82.4,11.9,-1.9,43.9*,36.0*,8.7*,
C[C@@H]1COc2cc(F)ccc2S(=O)(=O)N1C,/,/,/,/,/,0.1,/,/,
Cc1ccc(-n2ccc(=O)c(C(=O)Nc3ccc(S(=O)(=O)Nc4onc(C)c4C)cc3)n2)cc1,0.2,13.9,105.0,3.2,-4.2,59.1*,46.3*,15.9*,
c1coc(-c2nc(-c3ccco3)c(-c3ccco3)nc2-c2ccco2)c1,3.5,2.4,690.1,/,-3.5,67.8*,44.6*,20.7*,DNA CAG DR=6.63*
CC1CCCN(c2cccc3c2S(=O)(=O)N(Cc2cccc(F)c2)[C@@H](C)[C@H](c2ccccc2)O3)C1 (stereo partly drawn),/,/,/,/,/,2.5,/,/,
COC(=O)[C@]12C[C@H](CC(=O)NCc3cccc4ccccc34)C(=O)N(Cc3ccco3)C1=C[C@H](C(C)(C)C)O[C@@H]2C,/,/,/,/,/,2.4,/,/,
Cc1ccc(NC(=S)N(Cc2ccc(Cl)cc2)Cc2ccc(C(=O)O)cc2)cc1Cl,-1.2,2.5,251.0,2.5,0.1,76.2*,69.5*,28.5*,DNA CAG DR=i
Cc1ccc([N+](=O)[O-])cc1S(=O)(=O)Nc1ccc(-c2ccc(N3CCCC3)nn2)cc1,-2.0,7.3,320.5,-2.8,4.5,37.4*,43.5*,15.5*,
O=C(O)c1cccc(-n2cccc2/C=C2/NC(=O)N(c3cccc(Cl)c3)C2=O)c1,2.6,1.2,221.3,0.3,5.9,36.1*,35.0*,10.0*,
O=[N+]([O-])c1ccccc1S(=O)(=O)Nc1cccc(-c2ccc(N3CCCC3)nn2)c1,-2.7,3.0,176.9,6.1,3.3,36.4*,32.9,9.6*,
O=C(CCn1nnc(-c2cccs2)n1)N1CCOCC1,/,/,/,/,/,1.9,/,/,
COc1ccccc1C(=O)N1CCC2CCN(C(=O)OC(C)(C)C)C2C1 (stereo not drawn),/,/,/,/,/,1.4,/,/,
